Numbering of substitutions follows the chain as printed. Active and inactive are the calls of the source. The rule behind the calls is not given here.
What was measured:
[1] = target: T1, C-C chemokine receptor type 3 (Homo sapiens) (UniProt P51677); test: Agonist activity at human recombinant CCR3 expressed in eosinophils; type: functional
T1 sequence (whole entry): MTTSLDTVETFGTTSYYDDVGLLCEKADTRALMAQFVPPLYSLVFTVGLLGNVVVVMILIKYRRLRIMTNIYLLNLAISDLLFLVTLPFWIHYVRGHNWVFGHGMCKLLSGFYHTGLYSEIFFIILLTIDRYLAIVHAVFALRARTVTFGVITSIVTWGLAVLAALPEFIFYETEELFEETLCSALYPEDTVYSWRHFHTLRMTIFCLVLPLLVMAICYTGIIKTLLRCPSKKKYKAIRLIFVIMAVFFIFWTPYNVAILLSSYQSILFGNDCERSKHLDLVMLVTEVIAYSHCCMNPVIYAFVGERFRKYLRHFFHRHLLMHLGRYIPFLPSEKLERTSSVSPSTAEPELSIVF
Summary of the method: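 Gated autofluorescence forward scatter (shape change) assay. Granulocytes from healthy-donor blood were isolated on plasma/Percoll gradients and pre-incubated at 5×10^6 cells/ml for 30 min at room temperature in GAFS buffer (PBS, 0.9 mM CaCl2, 0.5 mM MgCl2, 10 mM HEPES, 10 mM glucose, 0.1% BSA). Cells were exposed to varying compound concentrations for 4 min at 37°C, chilled, fixed and read by flow cytometry.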

[2] = target: T1, C-C chemokine receptor type 3 (Homo sapiens); test: Agonist activity at human recombinant CCR3 expressed in mouse L1.2 cells assessed as receptor internalization at 10 uM after 20 mins by flow cytometry
[3] = test system: T2, C-C chemokine receptor type 3 (Homo sapiens), P51677 [Y113A]; test: Agonist activity at human recombinant CCR3 Y113A mutant expressed in mouse L1.2 cells assessed as induction of chemotaxis; type: functional, cell-based
T2 sequence (whole entry): T1 sequence (whole entry) with Y113A
Summary of the method: (§1)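 L1.2 cells transfected with CCR3 (stable line kept in 1 mg/ml G-418, or transient electroporation at 1 μg DNA/1 × 10^6 cells, then overnight 10 mM sodium butyrate). Duplicate agonist concentrations in RPMI/0.1% BSA were placed in the lower wells and 2 × 10^5 cells on the upper filter (5 μm pores). After 5 h at 37°C, 5% CO2, migrated cells were counted by hemocytometer and expressed as % migrating.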

[4] = target: T1, C-C chemokine receptor type 3 (Homo sapiens); test: Reduction of human recombinant CCR3 expression in mouse L1.2 cells relative to control; type: cell-based; set-up: scale not given: the % may be the effect or the level left
Summary of the method: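 In duplicate, 1 × 10^6 CCR3-L1.2 cells in ice-cold medium were warmed to 37°C for 20 min, then given stimulus (100 nM CCL11 or 10 μM compound) for 20 min; ice-held tubes and a buffer tube served as controls. Surface CCR3 was measured by anti-CCR3 flow cytometry as mean fluorescence minus isotype, expressed as % of buffer-treated cells.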

[5] = target: T1, C-C chemokine receptor type 3 (Homo sapiens); test: Agonist activity at human recombinant CCR3 expressed in mouse L1.2 cells assessed as induction of chemotaxis; type: functional, cell-based; summary of the method: as §1
[6] = test system: T3, C-C chemokine receptor type 3 (Homo sapiens), P51677 [Y41A]; test: Agonist activity at human recombinant CCR3 Y41A mutant expressed in mouse L1.2 cells assessed as induction of chemotaxis; type: functional, cell-based; summary of the method: as §1
T3 sequence (whole entry): T1 sequence (whole entry) with Y41A

[7] = test system: T4, C-C chemokine receptor type 3 (Homo sapiens), P51677 [E287Q]; test: Agonist activity at human recombinant CCR3 E287Q mutant expressed in mouse L1.2 cells assessed as induction of chemotaxis; type: functional, cell-based; summary of the method: as §1
T4 sequence (whole entry): T1 sequence (whole entry) with E287Q

Activity [1]: Dose-dependent effect
Activity [2]: Active
Activity [3]: inactive
Activity [4]: 59.4%
Activity [5]: Dose-dependent effect
Activity [6]: inactive
Activity [7]: inactive
SMILES: O=C(Cc1cccc2occc12)Nc1cc[n+](CCCc2ccccc2)c(Br)c1
